Measured values collected from several papers.
Each line is one published result; the experiments were not run side by side.
ALK: ALK tyrosine kinase receptor (ALK, Homo sapiens, UniProt Q9UM73)

Cn1cncc1[C@](O)(COc1ccc(C#N)cc1-c1ccc(OC(F)(F)F)cc1)c1ccc(C#N)cc1  remaining binding (ALK tyrosine kinase receptor (ALK, Homo sapiens, UniProt Q9UM73, C1156Y); cell-free assay; competition with immobilised ligand; 1 µM): 92%
C#Cc1n[nH]c2c(-c3cn(C(C)c4ccccn4)c(=O)[nH]c3=O)cc(F)cc12 (stereo not drawn)  inhibition (ALK; enzyme activity; inhibitor; 1 µM): 11.2%
COc1cc(Nc2ncc(F)c(Nc3ccc4c(n3)NC(=O)C(C)(C)O4)n2)cc(OC)c1OC  inhibition (ALK; binding; competition with immobilised ligand; 10 µM): 99%
C#Cc1n[nH]c2c(-c3cn([C@@H](C)c4ccccc4)c(=O)[nH]c3=O)cc(F)cc12  inhibition (ALK; enzyme activity; inhibitor; 0.1 µM): 7.7%
O=c1[nH]c2ccccc2n1C1CCN(Cc2ccc(-c3[nH]c4cc5ncnc5cc4nc3-c3ccccc3)cc2)CC1  remaining signal (ALK; cell-free assay; 0.5 µM): 106%
COc1ncccc1-c1cnn2ccc(N3CCN(C(=O)OC(C)C)CC3)nc12  remaining binding (ALK; binding; competition with immobilised ligand; 1 µM): 100%
Nc1ncc(-c2nc(N3CCOCC3)nc(N3CCOCC3)n2)c(C(F)F)n1  remaining binding (ALK tyrosine kinase receptor (ALK, Homo sapiens, UniProt Q9UM73, L1196M); cell-free assay; competition with immobilised ligand; 10 µM): 44%
Cc1nn(C)cc1-c1nc2c(N3CCN(Cc4ccc(Cl)cc4)CC3)c(Cl)cnc2[nH]1  remaining binding (ALK; binding; competition with immobilised ligand; 1 µM): 100%
CC(C)(C)c1cc(C=C(C#N)C#N)cc(Br)c1O  remaining activity (ALK; enzyme activity; inhibitor; 0.5 µM): 97.9%
